# Measurements from ChEMBL document CHEMBL1914372, “Synthesis and preliminary biological evaluation of novel N-(3-aryl-1,2,4-triazol-5-yl) cinnamamide derivatives as potential antimycobacterial agents: an operational Topliss Tree approach” (Bioorg Med Chem Lett, 2011).
# Legend:
# [1] = system: Mycobacterium tuberculosis; assay: Antimycobacterial activity against Mycobacterium tuberculosis H37Rv after 7 days by resazurin based microdilution assay; format: functional; details: 168 h
# Summary of the method: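 M. tuberculosis H37Rv in resazurin microtitre assay (REMA) with two-fold serial dilutions of compound; isoniazid as reference drug. MIC taken as lowest concentration giving complete inhibition, read visually by colour change (blue stays blue without growth, turns pink with growth).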
# [2] = Cytotoxicity against african green monkey Vero C1008 cells after 72 hrs by MTT assay; format: cell-based; details: chlorocebus sabaeus
# Summary of the method: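 Mammalian VERO C1008 cells were exposed to the compounds in microtitre plates, viability was read by MTT assay, and CC50 values were determined.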
Structure (SMILES),MIC [1] [µM],CC50 at 72 h [2] [µM]
O=C(/C=C/c1ccccc1)Nc1nnc(-c2ccccc2)[nH]1,86.2,1570
O=C(/C=C/c1ccc(Cl)cc1)Nc1nnc(-c2ccccc2)[nH]1,92.6,1620
COc1ccc(/C=C/C(=O)Nc2nnc(-c3ccccc3)[nH]2)cc1,39.1,1280
Cc1ccc(/C=C/C(=O)Nc2nnc(-c3ccccc3)[nH]2)cc1,82.2,1760
O=C(/C=C/c1ccc(O)cc1)Nc1nnc(-c2ccccc2)[nH]1,40.8,1850
Nc1ccc(/C=C/C(=O)Nc2nnc(-c3ccccc3)[nH]2)cc1,20.5,1910
O=C(/C=C/c1ccc2c(c1)COC2)Nc1nnc(-c2ccccc2)[nH]1,18.8,1820
COc1ccc(/C=C/C(=O)Nc2nnc(-c3ccccc3)[nH]2)cc1OC,4.6,1210
O=C(/C=C/c1cccc(Cl)c1)Nc1nnc(-c2ccccc2)[nH]1,38.6,1470
O=C(/C=C/c1cccc([N+](=O)[O-])c1)Nc1nnc(-c2ccccc2)[nH]1,9.7,1990
O=C(/C=C/c1ccco1)Nc1nnc(-c2ccccc2)[nH]1,11.6,2180
O=C(/C=C/c1ccc([N+](=O)[O-])s1)Nc1nnc(-c2ccccc2)[nH]1,4.8,1670
C=C(C)COc1ccc(/C=C/C(=O)Nc2nnc(-c3ccccc3)[nH]2)cc1,9,1420
O=C(/C=C/c1ccc(OC(F)(F)F)cc1)Nc1nnc(-c2ccccc2)[nH]1,8.6,1560
NNC(=O)c1ccncc1 [ISONIAZID],1.8,1460
